pIC50: −log10 of the molar value.
Legend:
[1] = Plasma concentration in cynomolgus monkey at 30 mg/kg administered as oral gavage measured after 1 hr by RP-HPLC analysis; format: ADME, organism-based, Macaca fascicularis
How it was run: (§1)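 Female cynomolgus monkeys (2.5–3.5 kg). Compound dissolved in EtOH at 75 mg/mL, diluted in 10 volumes of 20 mM NaHCO3 pH 8.0 (9.1% EtOH) and given by oral gavage; 4.4 mL/kg for 30 mg/kg, 2.2 mL/kg for lower doses. Blood drawn into heparin pre-dose and at 0.5, 1, 2, 4, 8, 12, 24 h, sometimes 3 and 7 days. Plasma diluted with 2 volumes MeOH plus internal standard, then RP-HPLC.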

[2] = Plasma concentration in cynomolgus monkey at 30 mg/kg administered as oral gavage measured after 8 hrs by RP-HPLC analysis; format: ADME, organism-based, Macaca fascicularis; how it was run: as §1
[3] = Tmax in cynomolgus monkey plasma at 30 mg/kg administered via oral gavage by RP-HPLC analysis; format: ADME, organism-based, Macaca fascicularis; how it was run: as §1
[4] = Cmax in cynomolgus monkey plasma at 30 mg/kg administered via oral gavage by RP-HPLC analysis; format: ADME, organism-based, Macaca fascicularis; design: dose 30 mg/kg, route oral; how it was run: as §1
[5] = Half life in cynomolgus monkey plasma at 30 mg/kg administered via oral gavage by RP-HPLC analysis; format: ADME, organism-based, Macaca fascicularis; how it was run: as §1
[6] = AUC (0 to 24 hrs) in cynomolgus monkey plasma at 30 mg/kg administered via oral gavage by RP-HPLC analysis; format: ADME, organism-based, Macaca fascicularis; design: dose 30 mg/kg, time < 24 hr, route oral; how it was run: as §1
[7] = target: Oxoeicosanoid receptor 1 (Homo sapiens, UniProt Q8TDS5); experiment: Antagonist activity at OXE receptor in human neutrophils assessed as inhibition of 5-oxo-ETE-induced calcium mobilization incubated for 2 mins followed by 5-oxo-ETE addition measured after 1 min by fluorescence assay; format: functional
How it was run: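 Human neutrophils were isolated from healthy donors by dextran sedimentation and Ficoll-Paque centrifugation, then loaded with indo-1. Fluorescence was read at 37 °C in a stirred cuvette. Antagonist was added at various concentrations; 2 min later 5-oxo-ETE (10 nM) was added. Digitonin (final 0.1%) followed 1 min later to give maximal fluorescence.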

[8] = Tmax in cynomolgus monkey plasma at 15 mg/kg administered via oral gavage by RP-HPLC analysis; format: ADME, organism-based, Macaca fascicularis
[9] = Cmax in cynomolgus monkey plasma at 15 mg/kg administered via oral gavage by RP-HPLC analysis; format: ADME, organism-based, Macaca fascicularis; design: dose 15 mg/kg, route oral
[10] = Half life in cynomolgus monkey plasma at 15 mg/kg administered via oral gavage by RP-HPLC analysis; format: ADME, organism-based, Macaca fascicularis
[11] = AUC (0 to 24 hrs) in cynomolgus monkey plasma at 15 mg/kg administered via oral gavage by RP-HPLC analysis; format: ADME, organism-based, Macaca fascicularis; design: time < 24 hr, dose 15 mg/kg, route oral
[12] = Plasma concentration in cynomolgus monkey at 30 mg/kg administered via oral gavage after 24 hrs by chiral-HPLC analysis; format: ADME, organism-based, Macaca fascicularis
How it was run: (§2)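 After oral gavage of racemate at 30 mg/kg, plasma C025 or its metabolite was isolated by RP-HPLC, then run by chiral HPLC on Cellulose-1 at 2 ml/min and 30 °C. Mobile phase was hexane/MeOH/HOAc 97.5:2.5:0.1 for parent and 97:3:0.1 for metabolite. Samples were taken at 4 h and 24 h; n=2 for enantiomer levels.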

[13] = Drug metabolism in cynomolgus monkey plasma at 30 mg/kg administered via oral gavage assessed as metabolite (S)-5-(5-Chloro-2-((S)-1-hydroxy-6-phenylhexyl)-1-methyl-1Hindol-3-yl)-3-methyl-5-oxopentanoic acid formation after 24 hrs by chiral-HPLC analysis; format: ADME, organism-based, Macaca fascicularis; conditions: in vivo; how it was run: as §2
[14] = Drug level in cynomolgus monkey plasma treated with 30 mg/kg 5-(5-Chloro-1-methyl-2-(6-phenylhexyl)-1H-indol-3-yl)-3-methyl-5-oxopentanoic Acid administered via oral gavage assessed as compound formation after 12 hrs by RP-HPLC analysis; format: ADME, organism-based, Macaca fascicularis; conditions: in vivo
How it was run: (§3)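 Monkeys received 30 mg/kg by oral gavage in EtOH/20 mM NaHCO3 pH 8.0 vehicle. A plasma extract taken 12 h later was run by RP-HPLC on a C18 column (4 µm, 3.9 x 150 mm) with a 15-min gradient of 70–100% MeOH in H2O, both containing 0.02% HOAc. The tetramethylene analog served as internal standard.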

[15] = Drug metabolism in cynomolgus monkey plasma at 30 mg/kg administered via oral gavage assessed as metabolite (S)-5-(5-Chloro-2-((S)-1-hydroxy-6-phenylhexyl)-1-methyl-1Hindol-3-yl)-3-methyl-5-oxopentanoic acid formation after 12 hrs by RP-HPLC analysis; format: ADME, organism-based, Macaca fascicularis; conditions: in vivo; how it was run: as §3

Oxoeicosanoid receptor 1, sequence (Q8TDS5 whole entry): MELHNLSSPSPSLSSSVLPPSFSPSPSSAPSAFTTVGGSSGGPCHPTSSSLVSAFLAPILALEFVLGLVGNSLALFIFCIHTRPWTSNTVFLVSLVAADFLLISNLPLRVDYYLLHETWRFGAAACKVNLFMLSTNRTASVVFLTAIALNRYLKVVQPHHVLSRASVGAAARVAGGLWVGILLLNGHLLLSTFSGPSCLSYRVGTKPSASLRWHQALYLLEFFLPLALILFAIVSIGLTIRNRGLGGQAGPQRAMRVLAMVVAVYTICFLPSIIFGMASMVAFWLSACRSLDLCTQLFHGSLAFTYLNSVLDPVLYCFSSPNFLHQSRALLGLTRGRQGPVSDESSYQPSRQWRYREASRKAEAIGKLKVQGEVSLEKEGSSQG

Tmax [3] [h] | Cmax [4] [µM] | half-life [5] [h] | AUC(0-t) at 24 h [6] [µM·h] | pIC50 [7] | Structure (SMILES) | other results
0.9 | 27 | 1.2 | 55 |  | CCCCCCc1cc2ccc(Cl)cc2n1C(=O)CC(C)CC(=O)O (racemic) | concentration at 1 h [1]: > 25 µM; concentration at 8 h [2]: < 0.5 µM
 |  |  |  | 6.12 | C[C@@H](CC(=O)O)CC(=O)c1c([C@H](O)CCCCCc2ccccc2)n(C)c2ccc(Cl)cc12 | 
0.6 | 121 | 0.7 | 198 | 7.59 to 7.77 | CCCCCCc1c(C(=O)CC(C)CC(=O)O)c2cc(Cl)ccc2n1C (racemic) | 
 |  |  |  | 6.92 | C[C@@H](CC(=O)O)CC(=O)c1c([C@@H](O)CCCCCc2ccccc2)n(C)c2ccc(Cl)cc12 | 
 |  |  |  |  | C[C@@H](CC(=O)O)CC(=O)c1c(CCCCCCc2ccccc2)n(C)c2ccc(Cl)cc12 | Tmax [8]: 2.5 h; Cmax [9]: 79 µM; half-life [10]: 9.3 h; AUC(0-t) at 24 h [11]: 1080 µM·h; concentration at 24 h [12]: > 20 µM; Drug metabolism [13]: Metabolite_Detected; Drug uptake [14]: Active
2.5 | 108 | 7.4 | 1250 | 9.55 | CC(CC(=O)O)CC(=O)c1c(CCCCCCc2ccccc2)n(C)c2ccc(Cl)cc12 (racemic) | Drug metabolism [15]: Metabolite_Detected
 |  |  |  | 6.68 | CC(CC(=O)O)CC(=O)n1c(CCCc2ccccc2)cc2ccc(Cl)cc21 (stereo not drawn) | 
 |  |  |  | 7.92 | CC(CC(=O)O)CC(=O)n1c(CCCCCCc2ccccc2)cc2ccc(Cl)cc21 (stereo not drawn) | 
